Data taken from ChEMBL document CHEMBL3399972, “Structure-activity relationships of a novel pyranopyridine series of Gram-negative bacterial efflux pump inhibitors” (Bioorg Med Chem, 2015).
Values after ≈ are worked out from the molar mass of the structure shown. Active and inactive are the calls of the source.

Key:
Escherichia coli [1] = test: Inhibition of multidrug resistance efflux pump in Escherichia coli assessed as concentration required to reduce levofloxacin MIC by 4-fold by checkerboard assay
Escherichia coli [2] = test: Antibacterial activity against Escherichia coli at 100 uM; assay type: functional, organism-based
HeLa = test: Cytotoxicity against human HeLa cells; assay type: cell-based
Escherichia coli [3] = test: Inhibition of multidrug resistance efflux pump in wild-type Escherichia coli AB1157 assessed as concentration required to reduce piperacillin MIC by 4-fold by checkerboard assay
Escherichia coli [4] = test: Inhibition of lactose permease-dependent [3H]TMG uptake in Escherichia coli HN1157 up to 20 uM
How it was run: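 Proton motive force probed in E. coli HN1157 by LacY permease-mediated accumulation of [methyl-3H] thiogalactopyranoside (stock 1 mCi/ml, 7 Ci/mmol), compounds tested at concentrations up to 20 µM.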

[5] = Inhibition of mouse liver microsome CYP3A4 at 3 uM after 10 mins by luminescence assay; assay type: ADME; conditions: microsomes
[6] = Metabolic stability in human liver microsomes assessed as compound remaining at 25 uM after 60 mins by HPLC analysis in presence of NADPH; assay type: ADME; conditions: read-out: Stability
How it was run: (§1)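 Human or mouse liver microsomes at 0.5 mg/mL in 100 mM potassium phosphate pH 7.4 with 3 mM MgCl2, test compound 25 µM final, with or without (control) 2 mM NADPH; 37 °C for one hour, then stopped with equal volume acetonitrile containing 0.1% trifluoroacetic acid. Value: peak area with NADPH relative to no-NADPH control, as percent remaining.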

[7] = Aqueous solubility of the compound by nephlometric method; assay type: physicochemical
How it was run: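 Maximum solubility in water, measured by nephelometry.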

[8] = Metabolic stability in mouse liver microsomes assessed as compound remaining at 25 uM after 60 mins by HPLC analysis in presence of NADPH; assay type: ADME; conditions: read-out: Stability; how it was run: as §1

SMILES	INH (Escherichia coli [1])	Activity (Escherichia coli [2])	CC50 (HeLa)	INH (Escherichia coli [3])	inhibition (Escherichia coli [4])	inhibition (INH) [5]	remaining at 1 h, 25 µM [6]	solubility kinetic [7]	remaining at 1 h, 25 µM [8]
CC1(C)Cc2c(C#N)c(SCCC#N)nc(N3CCOCC3)c2CO1	> 100 µM	inactive	> 100 µM	> 100 µM					
CC1(C)Cc2c(C#N)c(SCCc3cccnc3)nc(N3CCOCC3)c2CO1	25 µM	inactive	> 100 µM	3.1 µM					
COc1ccc(CCSc2nc(N3CCOCC3)c3c(c2C#N)CC(C)(C)OC3)cc1	6.3 µM	inactive	> 100 µM	3.1 µM					
CCN(CC)c1nc(SCCc2ccccc2)c(C#N)c2c1COC(C)(C)C2	> 100 µM	inactive	38.2 µM	6.3 µM					
COCCN1CCN(c2nc(SCCOc3ccccc3)c(C#N)c3c2COC(C)(C)C3)CC1	> 100 µM	inactive	33.9 µM	12.5 µM					
CC1(C)Cc2c(C#N)c(SCCc3coc4ccccc34)nc(N3CCOCC3)c2CO1	> 100 µM	inactive	> 100 µM	6.3 µM					
CC1(C)Cc2c(C#N)c(SCCc3ccccc3F)nc(N3CCOCC3)c2CO1	> 100 µM	inactive	> 100 µM						
CC1(C)Cc2c(C#N)c(SCCc3ccc(F)cc3)nc(N3CCOCC3)c2CO1	6.3 µM	inactive	59 µM	3.1 µM					
CC1(C)Cc2c(C#N)c(S(=O)(=O)CCc3ccccc3)nc(N3CCOCC3)c2CO1	> 100 µM	inactive		> 100 µM					
COCCN1CCN(c2nc(SCCc3cccc(OC)c3)c(C#N)c3c2COC(C)(C)C3)CC1	6.3 µM	inactive	46.5 µM	4.7 µM					
N#Cc1c(SCCc2ccccc2)nc(N2CCOCC2)c2c1CCOC2	> 100 µM	inactive		> 100 µM					
COc1cccc(CCSc2nc(N3CC(C)OC(C)C3)c3c(c2C#N)CC(C)(C)OC3)c1 (stereo not given)	9.4 µM	inactive	> 100 µM	1.6 µM					
CC1(C)Cc2c(C#N)c(SCCc3ccccn3)nc(N3CCOCC3)c2CO1	50 µM	inactive	78.1 µM	25 µM					
CC1(C)Cc2c(C#N)c(SCc3ccccc3)nc(N3CCOCC3)c2CO1	> 100 µM	inactive		> 100 µM	inactive				
CC1(C)Cc2c(C#N)c(SCCc3ccccc3)nc(N3CCCNCC3)c2CO1	12.5 µM	inactive	20.3 µM	12.5 µM					
CN1CCCN(c2nc(SCCc3ccccc3)c(C#N)c3c2COC(C)(C)C3)CC1	12.5 µM	inactive	16.4 µM	25 µM					
CC1(C)Cc2c(C#N)c(SCCCc3ccccc3)nc(N3CCOCC3)c2CO1	> 100 µM	inactive		> 100 µM					
N#Cc1c(SCCc2ccccn2)nc(N2CCOCC2)c2c1CCOC2	> 100 µM	inactive		> 100 µM					
CN1CCN(c2nc(SCCc3ccccc3)c(C#N)c3c2COC(C)(C)C3)CC1	6.3 µM	inactive	14.4 µM	6.3 µM					
CC1(C)Cc2c(C#N)c(SCCc3ccccc3)nc(N3CCSCC3)c2CO1	> 100 µM	inactive	> 100 µM	1.6 µM					
COCCN1CCN(c2nc(SCCc3ccccn3)c(C#N)c3c2COC(C)(C)C3)CC1	12.5 µM	inactive	> 100 µM	3.1 µM		14%	0%	≥ 100 µM	3%
CC1(C)Cc2c(C#N)c(SCC(=O)c3ccccc3)nc(N3CCOCC3)c2CO1	> 100 µM	inactive		> 100 µM					
CC1(C)Cc2c(C#N)c([S+]([O-])CCc3ccccc3)nc(N3CCOCC3)c2CO1 (stereo not given)	> 100 µM	inactive		> 100 µM					
CC1(C)Cc2c(C#N)c(SCCc3nnn[nH]3)nc(N3CCOCC3)c2CO1	> 100 µM	inactive	30.2 µM	> 100 µM					
CC1(C)Cc2c(C#N)c(SCC(O)c3ccccc3)nc(N3CCOCC3)c2CO1 (stereo not given)	> 100 µM	inactive		> 100 µM					

SMILES	INH (Escherichia coli [1])	Activity (Escherichia coli [2])	CC50 (HeLa)	INH (Escherichia coli [3])	inhibition (Escherichia coli [4])	inhibition (INH) [5]	remaining at 1 h, 25 µM [6]	solubility kinetic [7]	remaining at 1 h, 25 µM [8]
CC1(C)Cc2c(C#N)c(SCCc3cccc(C#N)c3)nc(N3CCOCC3)c2CO1	12.5 µM	inactive	> 100 µM	3.9 µM					
COCCN1CCN(c2nc(SCCc3cccnc3)c(C#N)c3c2COC(C)(C)C3)CC1	> 100 µM	inactive	> 100 µM	25 µM					
CC1CN(c2nc(SCCc3ccc(NS(C)(=O)=O)cc3)c(C#N)c3c2COC(C)(C)C3)CC(C)O1 (stereo not given)	6.3 µM	inactive	67 µM	6.3 µM					
COCCN1CCN(c2nc(SCCc3ccncc3)c(C#N)c3c2COC(C)(C)C3)CC1	6.3 µM	inactive	95.9 µM	50 µM					
CC1(C)Cc2c(C#N)c(SCCc3ccccc3)nc(N3CCCC3)c2CO1	> 100 µM	inactive	20.2 µM	> 100 µM					
CC1(C)Cc2c(C#N)c(SCCc3cccc(F)c3)nc(N3CCOCC3)c2CO1	> 100 µM	inactive	> 100 µM	4.7 µM					
CC1(C)Cc2c(c(N3CCOCC3)nc(SCCc3ccccc3)c2C(=N)NO)CO1	> 100 µM	inactive		> 100 µM					
COc1ccc(CCSc2nc(N3CCOCC3)c3c(c2C#N)CC(C)(C)OC3)cc1OC	1.3 µM	inactive	69.4 µM	0.8 µM		49%	21%	25 µM (≈ 11.7 µg/mL)	5%
CC1CN(c2nc(SCCc3ccc(NC(=O)C(C)(C)C)cc3)c(C#N)c3c2COC(C)(C)C3)CC(C)O1 (stereo not given)	> 100 µM	inactive	> 100 µM	> 100 µM					
COCCN1CCN(c2nc(SCCc3ccccc3)c(C#N)c3c2COC(C)(C)C3)CC1	6.3 µM	inactive	34.2 µM	0.4 µM		18%	0%	50 µM (≈ 23.3 µg/mL)	0%
CC1(C)Cc2c(C#N)c(SCCc3ccc(S(=O)(=O)O)cc3)nc(N3CCOCC3)c2CO1	> 100 µM	inactive	17.2 µM	> 100 µM					
CC1(C)Cc2c(C#N)c(SCCc3c[nH]c4ccccc34)nc(N3CCOCC3)c2CO1	12.5 µM	inactive	44.8 µM	2.4 µM					
COCCN1CCN(c2nc(SCCc3ccccc3F)c(C#N)c3c2COC(C)(C)C3)CC1	12.5 µM	inactive	30.6 µM	9.4 µM					
CC1CN(c2nc(SCCc3ccccc3)c(C#N)c3c2COC(C)(C)C3)CC(C)O1 (stereo not given)		inactive	> 100 µM						
CC1(C)Cc2c(C#N)c(SCCc3ccccc3)nc(N3CCCOCC3)c2CO1	> 100 µM	inactive	> 100 µM	1.6 µM					
COc1ccccc1CCSc1nc(N2CCOCC2)c2c(c1C#N)CC(C)(C)OC2	3.1 µM	inactive	> 100 µM	3.1 µM					
COCCN1CCN(c2nc(SCCc3cccc(Br)c3)c(C#N)c3c2COC(C)(C)C3)CC1	12.5 µM	inactive	75.1 µM	2.8 µM					
COCCN1CCN(c2nc(SCCc3cccc(F)c3)c(C#N)c3c2COC(C)(C)C3)CC1	> 100 µM	inactive	37.9 µM	6.3 µM					
CC(=O)Oc1cccc(CCSc2nc(N3CCOCC3)c3c(c2C#N)CC(C)(C)OC3)c1	1.6 µM	inactive	48.3 µM	1.6 µM					
CC1(C)Cc2c(C#N)c(SCCc3cccc(-c4nnn[nH]4)c3)nc(N3CCOCC3)c2CO1	> 100 µM	inactive	20.7 µM	12.5 µM					
CC1(C)Cc2c(c(N3CCOCC3)nc(SCCc3ccccc3)c2C(N)=O)CO1	> 100 µM	inactive		> 100 µM					
CN(C)c1nc(SCCc2ccccc2)c(C#N)c2c1COC(C)(C)C2	> 100 µM	inactive	57.4 µM	9.4 µM					
CC1CN(c2nc(SCCc3ccc(NC(=O)C(F)(F)F)cc3)c(C#N)c3c2COC(C)(C)C3)CC(C)O1 (stereo not given)	1.6 µM	inactive	64 µM	1.6 µM		66%	90%	12.5 µM (≈ 6.86 µg/mL)	0%
CC1(C)Cc2c(C#N)c(SCCc3cccc(Cl)c3)nc(N3CCOCC3)c2CO1	3.1 µM	inactive	> 100 µM	3.1 µM					
